Results pooled from the literature.
Protocols differ between the studies behind these lines.
Target: Mitogen-activated protein kinase kinase kinase kinase 3 (MAP4K3, Homo sapiens, UniProt Q8IVH8)
Sequence (Q8IVH8 1-894, as in one of the studies): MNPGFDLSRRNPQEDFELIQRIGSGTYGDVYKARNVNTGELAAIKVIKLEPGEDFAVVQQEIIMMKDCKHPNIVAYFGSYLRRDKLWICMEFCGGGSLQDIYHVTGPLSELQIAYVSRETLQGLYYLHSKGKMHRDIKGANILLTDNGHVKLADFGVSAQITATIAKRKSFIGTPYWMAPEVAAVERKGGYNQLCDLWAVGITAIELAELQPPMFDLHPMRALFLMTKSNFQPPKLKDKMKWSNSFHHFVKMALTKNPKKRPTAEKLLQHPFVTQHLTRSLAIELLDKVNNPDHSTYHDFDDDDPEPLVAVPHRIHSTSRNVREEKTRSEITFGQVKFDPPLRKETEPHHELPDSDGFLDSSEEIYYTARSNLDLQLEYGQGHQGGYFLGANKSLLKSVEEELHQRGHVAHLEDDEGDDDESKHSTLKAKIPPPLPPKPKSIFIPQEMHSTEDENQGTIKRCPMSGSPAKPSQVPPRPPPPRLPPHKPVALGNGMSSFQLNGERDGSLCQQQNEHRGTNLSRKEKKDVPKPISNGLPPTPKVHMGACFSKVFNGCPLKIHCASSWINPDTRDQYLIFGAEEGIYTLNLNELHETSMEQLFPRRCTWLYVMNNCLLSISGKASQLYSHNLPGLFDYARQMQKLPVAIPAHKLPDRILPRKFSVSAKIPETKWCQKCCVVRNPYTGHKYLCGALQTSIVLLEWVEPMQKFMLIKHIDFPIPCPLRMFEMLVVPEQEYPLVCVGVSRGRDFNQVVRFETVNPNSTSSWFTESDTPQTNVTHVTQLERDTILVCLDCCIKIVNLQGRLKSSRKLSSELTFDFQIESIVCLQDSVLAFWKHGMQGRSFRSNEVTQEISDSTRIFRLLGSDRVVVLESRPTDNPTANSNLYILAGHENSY

SMILES | observed | action | technique | concentration | endpoint | result
FC(F)(F)Oc1cccc(-c2cnc3ccc(-c4ccncc4)nn23)c1 | enzyme activity | inhibitor | radiometric | 1 µM | activity vs control | 54%
COc1cc(/C=C/C(=O)CC(=O)/C=C/c2ccc(O)c(OC)c2)ccc1O | enzyme activity | inhibitor | – | 1 µM | activity vs control | 87%
CCCCN(CCCC)C(=O)CN1C[C@H](c2cc(OC)c3c(c2)OCO3)[C@@H](C(=O)O)[C@@H]1CC(C)(C)CCC | cell-free assay | – | competition with immobilised ligand | 1 µM | remaining binding | 100%
c1ccc(CNc2nc(N3CCOc4ccccc43)nc3c2CCCC3)cc1 | target engagement in cells | inhibitor | chemoproteomics | 20 mM | inhibition | 3.3%
COc1cc(Nc2cnc(C#N)c(O[C@H](C)CN(C)C)n2)ncc1-c1cnn(C)c1 | enzyme activity | inhibitor | radiometric | 1 µM | remaining activity | 45%
CC(=O)c1c(NS(C)(=O)=O)c2cc(-c3ccc(Cl)cc3)c(-c3ccc(Cl)cc3Cl)nc2n(C)c1=O | cell-free assay | – | competition with immobilised ligand | 1 µM | remaining binding | 99%
Cc1ccc(C(=O)Nc2ccc(CN3CCN(C)CC3)c(C(F)(F)F)c2)cc1C#Cc1cnc2cccnn12 | enzyme activity | inhibitor | – | 23.5 nM | remaining activity | 89%
Cc1sc(C(=O)NC2COC2)cc1-n1cc(NC(=O)Nc2c(F)cccc2Cl)cn1 | enzyme activity | inhibitor | – | 10 µM | remaining activity | 118%
Nc1ncnc2occ(-c3ccc(NC(=O)Nc4cc(C(F)(F)F)ccc4F)cc3)c12 | cell-free assay | inhibitor | – | 20 µM | remaining signal | 0.8%
CNC(=O)c1ccc(Nc2ncc(C(F)(F)F)c(NCc3nccnc3N(C)S(C)(=O)=O)n2)cc1 | cell-free assay | – | competition with immobilised ligand | 0.1 µM | remaining binding | 95%
COc1cc(Cl)c(C(=O)N[C@@H](CN[C@H]2CC[C@@H](N)CC2)Cc2ccc(C#N)cc2)cc1-c1ccc(CN[C@H](C)c2ccc(C)cc2)o1 | enzyme activity | inhibitor | – | 1 µM | remaining activity | 98%
Cc1ccc(C(=O)NCc2ccsc2)cc1C#Cc1cn(C(C)C)c2ncnc(N)c12 | enzyme activity | inhibitor | – | 1 µM | activity vs control | 54%
O=C(Nc1cnn(-c2csc(C(=O)NC3COC3)c2)c1)Nc1c(F)cccc1Cl | enzyme activity | inhibitor | – | 5 µM | remaining activity | 100%
CN1CC(Oc2cnc(C#N)cc2-c2ccn3nc(NC(=O)C4CC4)cc3c2)C1 | enzyme activity | inhibitor | – | 1 µM | inhibition | -4%
CCCCNc1ncc2c(-c3ccc(F)cc3)nn(C[C@H]3CC[C@H](N)CC3)c2n1 | target engagement in cells | inhibitor | chemoproteomics | 20 mM | inhibition | 44.6%
